Results from PMC8416298 (European Journal of Medicinal Chemistry, 2021).
Where two headings read alike, the source gives them in different places.

What was measured:
HCoV-229E = experiment: microbe, parasite or virus in culture; format: cell-based; details: Human coronavirus 229E, MRC5, read-out: EC50 (CI)
MRC-5 cells = experiment: MTT cell viability assay in MRC-5 cells; format: cell-based, human; details: in words
Method in brief: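 Human fibroblast MRC-5 cells exposed to test compound for 72 h; viability read by MTT (3-(4,5-dimethylthiazol-2-yl)-2,5-diphenyl tetrazolium bromide) assay. CC50 taken as the compound concentration that inhibits cell viability by 50%.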

SARS-CoV-2/NL/2020 = experiment: Plaque reduction assay; format: cell-based; details: for dose-dependent inhibitory activity: any of the tested SARS-CoV-2 strains, up to 50 μM
CCoV = details: dog, po, 1 mg/kg; cited from earlier work
SARS-CoV-2 [1] = details: virus yield reduction assay, 48 h, infected Vero E6 cells; cited from earlier work
SARS-CoV-2 [2] = details: 4-day cytopathic effect protection assay, Vero E6 cells; cited from earlier work
[3] = tested on: human prostaglandin E synthase type 2 (PGES-2); details: cited from earlier work

Structure (SMILES): COc1ccc2c(c1)c(CC(=O)NCCN1CCN(C(=O)CCC(=O)N[C@H](C(=O)N3C[C@H](O)C[C@H]3C(=O)N[C@@H](C)c3ccc(-c4scnc4C)cc3)C(C)(C)C)CC1)c(C)n2C(=O)c1ccc(Cl)cc1 [Compound 5, (2S,4R)-1-((S)-2-(4-(4-(2-(2-(1-(4-chlorobenzoyl)-5-methoxy-2-methyl-1H-indol-3-yl)acetamido)ethyl)piperazin-1-yl)-4-oxobutanamido)-3,3-dimethylbutanoyl)-4-hydroxy-N-((S)-1-(4-(4-methylthiazol-5-yl)phenyl)ethyl)pyrrolidine-2-carboxamide]
- EC50 (HCoV-229E): 3.4 µM
- cytotoxicity (MRC-5 cells): did not show significant cytotoxicity

Structure (SMILES): COc1ccc2c(c1)c(CC(=O)NCCOCCOCC(=O)N[C@H](C(=O)N1C[C@H](O)C[C@H]1C(=O)N[C@@H](C)c1ccc(-c3scnc3C)cc1)C(C)(C)C)c(C)n2C(=O)c1ccc(Cl)cc1 [Compound 4, (2S,4R)-1-((S)-2-(tert-butyl)-14-(1-(4-chlorobenzoyl)-5-methoxy-2-methyl-1H-indol-3-yl)-4,13-dioxo-6,9-dioxa-3,12-diazatetradecanoyl)-4-hydroxy-N-((S)-1-(4-(4-methylthiazol-5-yl)phenyl)ethyl)pyrrolidine-2-carboxamide]
- dose-dependent inhibitory activity (SARS-CoV-2/NL/2020): did not show dose-dependent inhibitory activity
- activity in PRA (SARS-CoV-2/NL/2020; in words): not active

Structure (SMILES): COc1ccc2c(c1)c(CC(=O)O)c(C)n2C(=O)c1ccc(Cl)cc1 [INM, Indomethacin]
- in vivo antiviral efficacy (CCoV): in vivo antiviral efficacy
- EC50 (SARS-CoV-2 [1]): 100 µM
- EC50 (SARS-CoV-2 [2]): > 400 µM
- PGES-2 inhibition [3]: low nanomolar range

Structure (SMILES): COc1ccc2c(c1)c(CC(=O)NCCCCC(=O)N[C@H](C(=O)N1C[C@H](O)C[C@H]1C(=O)N[C@@H](C)c1ccc(-c3scnc3C)cc1)C(C)(C)C)c(C)n2C(=O)c1ccc(Cl)cc1 [Compound 2, (2S,4R)-1-((S)-2-(5-(2-(1-(4-chlorobenzoyl)-5-methoxy-2-methyl-1H-indol-3-yl)acetamido)pentanamido)-3,3-dimethylbutanoyl)-4-hydroxy-N-((S)-1-(4-(4-methylthiazol-5-yl)phenyl)ethyl)pyrrolidine-2-carboxamide]
- dose-dependent inhibitory activity (SARS-CoV-2/NL/2020): did not show dose-dependent inhibitory activity

Structure (SMILES): COc1ccc2c(c1)c(CC(=O)NCCCCCCC(=O)N[C@H](C(=O)N1C[C@H](O)C[C@H]1C(=O)N[C@@H](C)c1ccc(-c3scnc3C)cc1)C(C)(C)C)c(C)n2C(=O)c1ccc(Cl)cc1 [Compound 3, (2S,4R)-1-((S)-2-(7-(2-(1-(4-chlorobenzoyl)-5-methoxy-2-methyl-1H-indol-3-yl)acetamido)heptanamido)-3,3-dimethylbutanoyl)-4-hydroxy-N-((S)-1-(4-(4-methylthiazol-5-yl)phenyl)ethyl)pyrrolidine-2-carboxamide]
- cytotoxicity (MRC-5 cells): did not show significant cytotoxicity
